# EWS-Fli block: blocks EWS/Fli oncoprotein-driven transcription. A673 NR0B1-luciferase reporter, viability-normalised. inhibition, % at 12.6 µM. 350,000 tested, 0.67% active;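 active = mean inhibition of at least 50% after viability correction, with every replicate also passing that limit; inconclusive = mean reaches 50% but only one of two replicates passes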;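 note: firefly luciferase signal divided by Alamar Blue viability fluorescence both relative to DMSO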
# F508del corr: correctors of CFTR F508del function in bronchial epithelial cells; activity (quench increase), % at 7.58 µM; CFBE cells, YFP halide quenching; stimulated with forskolin plus potentiator P3; % fluorescence drop versus neutral controls; 350,000 tested, 0.36% active;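 active = mean added fluorescence quench of at least 8% versus neutral control, with both replicates also reaching 8%; inconclusive = only one of the mean or replicate conditions met; inactive = mean below 8% and not both replicates reaching 8%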;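 note: cells transiently co-express mutant CFTR-F508del with the halide-sensitive YFP; corrector assay measuring rescue of mutant channel to the surface after 24 h compound exposure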
# PGC1a acetyl inh: PGC1a acetylation modulation, inhibitor mode | U2OS PGC1a acetylation, AlphaScreen anti-acetyl-lysine; with virally co-expressed GCN5 acetyltransferase | inhibition, % at 15.6 µM | 350,000 tested, 0.17% active;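 active = every replicate shows inhibition of at least 40%; inconclusive = mean inhibition at least 40% but some replicate below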;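 note: 0% = neutral control wells and 100% = positive control wells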
# PAX8 reporter: inhibitors of PAX8 transcriptional activity in RMG-I cells. AID 652154. inhibition, % at 12.6 µM. RMG-I TPO-luciferase reporter, SteadyGlo, 24 h. 360,000 tested, 1.2% active;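 active = mean replicate inhibition at least 60% with every replicate also reaching 60%; inconclusive = only one of the two criteria is met; inactive = mean below 60% and not all replicates reaching 60%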;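 note: luciferase light reporting Pax8 driven TPO promoter activity; plate controls were median of neutral control wells for no effect and mitoxantrone controls for full effect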
# HIV Env fusion: blocks HIV Env-driven cell-cell fusion | HeLa-JRFL Env/CEM21 cell fusion, luciferase | 360,000 tested, 1.1% active | inhibition, % at 12.3 µM;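 active = mean replicate inhibition score of at least 50 and every replicate individually at or above 50; inconclusive = only one of the two criteria met; inactive = mean below 50 and not all replicates reaching 50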;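 note: 0% = plate neutral controls and 100% = maraviroc near 300 nM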
# FN deposit inh: fibronectin deposition inhibition; AH1F fibroblasts, Alexa488-fibronectin deposition fluorescence, overnight; 350,000 tested, 0.086% active; inhibition, % at 12.6 µM;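 active = mean inhibition across replicates of 30% or more, regardless of how many single replicates reach that level; inconclusive = mean under 30% yet at least half of replicates reach 30%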;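 note: positive control wells lacked labelled fibronectin entirely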
#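 Material: AH1F fibroblast monolayer depositing Alexa488-labelled fibronectin into matrix | Input: 10000 AH1F cells/well | Medium: DMEM plus 2% serum, read in PBS | Reagent: Alexa488-fibronectin, 24 nM final in well | Compound dosing: One dose per compound, pinned | Schedule: 1 h adhesion, overnight exposure | Measured by: Fluorescence at 485 nm excitation, 525 nm emission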
# The depositor's hits bear a star; ? = inconclusive; . = no result given; ! = repeats disagree; [ ] = dose if it differs, or a comment. Shown are actives, neighbours in structure and some others; about 2.3% of the full set was active somewhere.
SMILES,EWS-Fli block,F508del corr,PGC1a acetyl inh,PAX8 reporter,HIV Env fusion,FN deposit inh
CCc1ccc(CCC(=O)Nc2ccc(Cl)cc2)o1,-13,-2,3,-17,-14,-2
COc1cccc(S(=O)(=O)N[C@H]2CC[C@H](CCNC(=O)Cc3ccncc3)O[C@@H]2CO)c1,2,1,-4,51,1[16.7 µM],-3
Cc1cc(C(=O)Nc2cccc3c2O[C@@H](CN(C)Cc2ccc(-c4ccccc4)cc2)[C@H](C)CN([C@H](C)CO)C3=O)n(C)n1,-14,-3,2,70*,.,.
C[C@@H]1CN([C@H](C)CO)C(=O)c2cc(NS(=O)(=O)c3ccc(Cl)cc3)ccc2O[C@@H](C)CCCCO[C@@H]1CN(C)S(=O)(=O)c1cccs1,0,-2,-4,13,-8[16.7 µM],-12
Cc1cc(O)c(-c2cc(C(=O)Nc3ccc(S(=O)(=O)N4CCOCC4)cc3)[nH]n2)cc1C,.,.,-7,73*,-35,-2
O=S(=O)(c1ccc(Br)cc1)N1CCCc2ccccc21,23,11*,.,38,7,-12
C[C@@H]1CN([C@H](C)CO)C(=O)Cc2cc(NC(=O)NC3CCCCC3)ccc2O[C@@H]1CN(C)S(=O)(=O)c1ccccc1,18,-3,-2,4,.,11
Cn1c(/C=C/c2ccccc2)nc2ccccc21,59*,-4,.,79*,-5,4
O=C(COc1ccccc1)Nc1nc(-c2ccc(S(=O)(=O)N3CCOCC3)cc2)cs1,.,.,1,.,.,.
CN1C(C(=O)Nc2ccc(OC(F)(F)F)cc2)=CC(c2cccs2)=NS1(=O)=O,3,-2,5,12,18,1
CCCN(C)C[C@@H]1Oc2cc(C#CCC3CCCC3)ccc2S(=O)(=O)N([C@H](C)CO)C[C@H]1C,43,-1,-8,71*,39[16.7 µM],16
COc1ccc2[nH]c(=O)c(CN(Cc3ccco3)C(c3nnnn3Cc3ccccc3)C(C)C)cc2c1 (stereo unspecified),.,.,5,45,54*,4
O=C(C1CC1)N1CC(=O)N2[C@H](CO)[C@@H](c3ccc(C#Cc4cccc(F)c4)cc3)[C@@H]2C1,-2,5,3,-4,.,8
COc1cc2oc3ccc(C#Cc4ccc(N)cc4)cc3c(=O)c2cc1OC,-1,2,.,-105,-38,-5
N=c1nc2n(cc1F)C1OC(CO)C(O)C1O2 (stereo unspecified),37,2,0,44,69*,4
COc1ccc(-n2ncc(Cl)c(Cl)c2=O)cc1,55*,-1,23,105*,-198,7
Cc1cccc(NC(=O)c2ccccc2NC(=O)C2CCCCC2)c1C,10,8.1*,-4,.,.,.
CC1(Cc2ccc(C(F)(F)F)nc2)C(=O)Nc2cc(-c3ccccc3Cl)ccc21 (stereo unspecified),2,1,-18,-22,70*,-5
CCCCCOc1ccc(Br)cc1/C(C)=N/NC1=NCCN1,.,.,7,81*,-48,-1
CC(NCC(O)COCCC12CC3CC(CC(C3)C1)C2)c1ccccc1 (stereo unspecified),49,3,.,?,73*,24
O=C(Nc1ccc([N+](=O)[O-])cn1)c1cc(-c2cccc(Cl)c2)nc2ccccc12,.,.,.,3,-10,6
Cc1noc(C)c1NC(=O)Nc1ccc2c(c1)C(=O)N([C@@H](C)CO)C[C@@H](C)[C@H](CN(C)S(=O)(=O)c1cn(C)cn1)OCCCC[C@@H](C)O2,2,0,-12,1,2[16.7 µM],.
COc1ccc(N2CCN(C(=O)c3ccccc3)CC2)c([N+](=O)[O-])c1,0,-1,-29,14,10,-1
